# Published values of several laboratories.
# Lines come from different studies, so protocols differ.
# Target: Wee1-like protein kinase (WEE1, Homo sapiens, UniProt P30291)
SMILES,test,conditions,remaining binding
c1cnn2ncc(-c3ccnc(N4CCC45COC5)n3)c2c1,binding,1 µM,92%
O=C(O)[C@@H]1[C@@H](Cn2nnc3ccccc3c2=O)CC[C@H]1C(=O)c1ccc(OCCC2CCOCC2)cc1,"cell-free assay, competition with immobilised ligand",1 µM,93%
O=C(NCCCN1CCOCC1)c1ccc(Nc2ncc(Cl)c(-c3ccc(Cl)s3)n2)cc1,"binding, competition with immobilised ligand",1 µM,15%
CNC(=O)[C@@H]1CC[C@@H](n2c(-c3ccc4cnccc4c3)nc3ccc(C(=O)NCc4cccc(C(N)=O)c4)cc32)C1,"binding, competition with immobilised ligand",1 µM,98%
O=C1CCc2cc(Nc3cc(OC4CCOCC4)c([N+](=O)[O-])cc3Cl)ccc2N1,"cell-free assay, competition with immobilised ligand",1 µM,99%
O=C(c1ccc(Nc2ncc(Cl)c(-c3cc4ccccc4s3)n2)cc1)N1CCC(N2CCCC2)CC1,"binding, competition with immobilised ligand",1 µM,11%
c1cncc(-c2cccc(Nc3nccc(NC4CCCCC4)n3)c2)c1,"binding, competition with immobilised ligand",10 µM,90%
COc1cnc(Nc2cccc(S(N)(=O)=O)c2)nc1N1CCN(c2ccccc2)C(=O)C1,"binding, competition with immobilised ligand",1 µM,98%
CN(C)c1ncc(F)c(-c2cnn3ncccc23)n1,binding,1 µM,100%
CCN1CCN(Cc2ccc(C(=O)Nc3ccc(C)c(Oc4ccc5c(c4)CC(=O)N5)c3)cc2C(F)(F)F)CC1,"binding, competition with immobilised ligand",1 µM,100%
N[C@@H]1CCN(c2nccc(-c3cnn4ncccc34)n2)C1,binding,1 µM,100%
Cc1c[nH]c2nccc(Oc3c(F)cc(Nc4cc(Cl)nc(N)n4)cc3F)c12,"cell-free assay, competition with immobilised ligand",0.1 µM,100%
CN(CCCC(F)(F)F)c1nccc(-c2cnn3ncccc23)n1,binding,1 µM,100%
CN1CCN(c2cnc3c(C4CCN(C(=O)c5ccc(OC(F)(F)F)cc5N)CC4)ncnc3c2)CC1,"cell-free assay, competition with immobilised ligand",1 µM,96%
CC1CCCN1c1nccc(-c2cnn3ncccc23)n1 (stereo not shown),binding,1 µM,100%
CC(C)CC(=O)N1CCc2nc(-c3ccc(Br)cc3)nc(N(C)Cc3ccccc3)c2C1,"cell-free assay, competition with immobilised ligand",0.1 µM,100%
O=C(Nc1c[nH]nc1C(=O)NC1CCNCC1)c1cc(F)cc(F)c1,"binding, competition with immobilised ligand",1 µM,100%
O=C(NCc1ncc(C(F)(F)F)cc1Cl)c1ccc2c(c1)C1(CCS(=O)(=O)CC1)[C@@H](C1CC1)N2S(=O)(=O)c1ccc(F)cc1,"cell-free assay, competition with immobilised ligand",1 µM,100%
C[C@@H](c1ccc(-n2cnc3c(N)ncnc32)cc1)N1CCc2nn(C)c(Cc3ccccc3)c2C1=O,"binding, competition with immobilised ligand",0.1 µM,85%
O=C(c1ccc(Nc2ncc(Cl)c(-c3ccc(Cl)s3)n2)cc1)N1CCC(N2CCCC2)CC1,"binding, competition with immobilised ligand",1 µM,11%
CO[C@@H](C)c1c(Nc2ccc([C@@H](N(C)C(=O)C3CCS(=O)(=O)CC3)C(F)(F)F)cc2)cnc2cc(Cl)nn12,"cell-free assay, competition with immobilised ligand",1 µM,92%
C[C@H]1CCN(c2nccc(-c3cnn4ncccc34)n2)C1,binding,1 µM,100%
